Results as given in the array DNA melting data of Ke et al. (doi:10.1101/2024.01.08.574731).

Key:
[1] = folding enthalpy; higher = less favourable; fluorescence melt of hairpins on a sequencing array, two-state fit; conditions: sodium 0.088 M
Summary of the method: (§1)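 Folding enthalpy and melting temperature were estimated with bootstrapped two-state fits and combined across four replicates by inverse-variance weighting, with fitted temperatures raised by 9.35 °C to match UV melts. The data were Cy3 fluorescence of library hairpins, with annealed Cy3 and quencher oligos, on a sequenced MiSeq flow cell in 50 mM Na-HEPES pH 8.0, 25 mM NaCl, imaged in 2.5 °C steps up to 60 °C and normalised to pre-quench Cy3 and control constructs.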

[2] = melting temperature; fluorescence melt of hairpins on a sequencing array, two-state fit, raised by 9.35 °C to match UV melts; conditions: sodium 0.088 M
Summary of the method: as §1

Q: For GCGTGGGGAAACTCGCGC (((.(.(....).).))), which folding enthalpy [1] is on record?
A: -35.6 kcal/mol

Q: What about the Tm [2] of the same sequence?
A: 54 °C

Q: Which folding enthalpy [1] does the source give for GTGTCTGGAAACAAACAC ((((.((....)).)))) here?
A: -21.6 kcal/mol

Q: What about the Tm [2] of the same sequence?
A: 33.2 °C

Q: For GTACGTGCGAAAGCATAC (((..(((....)))))), which folding enthalpy [1] is on record?
A: -10.3 kcal/mol

Q: And the Tm [2]?
A: 26.4 °C

Q: For GCTGTCGGAAACGGCAGC ((((.((....)).)))), which folding enthalpy [1] is on record?
A: -47.7 kcal/mol

Q: And the Tm [2]?
A: 63 °C

Q: Which results are given for GCTCGGCGAAAGCTGCGC ((.(.((....)).).))?
A: folding enthalpy [1]: -17.4 kcal/mol; Tm [2]: 56.2 °C

Q: Which folding enthalpy [1] does the source give for GATCTTCAGAAGATC ((((((...)))))) here?
A: -35.9 kcal/mol

Q: And the Tm [2]?
A: 40.3 °C

Q: What does the source list for GTAAACGAAAGTTGTTAC ((((((....)))..)))?
A: folding enthalpy [1]: -10.1 kcal/mol; Tm [2]: 23.7 °C

Q: Which folding enthalpy [1] does the source give for GCAATGCGAAAGCGTCGC ((.(.((....)).).)) here?
A: -19.3 kcal/mol

Q: What about the Tm [2] of the same sequence?
A: 45.4 °C

Q: Which results are given for CGGCGCGGAAACGCTCCG (((.(((....))).)))?
A: folding enthalpy [1]: -33.7 kcal/mol; Tm [2]: 56.5 °C

Q: Which folding enthalpy [1] does the source give for GCTTACGGAAACGTAAAC (.(((((....))))).) here?
A: -17.9 kcal/mol

Q: What about the Tm [2] of the same sequence?
A: 33.3 °C

Q: For GCTTGCGAAAGCAGTAGC ((((((....)))..))), which folding enthalpy [1] is on record?
A: -17.8 kcal/mol

Q: What about the Tm [2] of the same sequence?
A: 45.7 °C

Q: For GTGGGCGAAAGCCCCAC ((((((....))).))), which folding enthalpy [1] is on record?
A: -11.3 kcal/mol

Q: And the Tm [2]?
A: 60.2 °C

Q: For GGAGTATCGAAAGATTCC (((..(((....)))))), which folding enthalpy [1] is on record?
A: -13.1 kcal/mol

Q: And the Tm [2]?
A: 26.6 °C

Q: Which results are given for GTAGGTGAAAACCTAC ((((((....))))))?
A: folding enthalpy [1]: -30.9 kcal/mol; Tm [2]: 56.4 °C

Q: For GGGTACGGAAACGTGCCC (((.(((....))).))), which folding enthalpy [1] is on record?
A: -53.5 kcal/mol

Q: And the Tm [2]?
A: 60.1 °C

Q: With GTGGGCGAAAGCCAACAC ((((((....)))..))) as the sequence, how does the folding enthalpy [1] read?
A: -15 kcal/mol

Q: And the Tm [2]?
A: 53.5 °C

Q: For GATCCCTAGTGGGATC ((((((....)))))), which folding enthalpy [1] is on record?
A: -38.7 kcal/mol

Q: What about the Tm [2] of the same sequence?
A: 57 °C

Q: For GGTTCTGCGAAAGCAACC (((..(((....)))))), which folding enthalpy [1] is on record?
A: -12.3 kcal/mol

Q: What about the Tm [2] of the same sequence?
A: 31.1 °C

Q: With GCTCCTGCGAAAGCAAGC (((..(((....)))))) as the sequence, how does the folding enthalpy [1] read?
A: -9.07 kcal/mol

Q: What about the Tm [2] of the same sequence?
A: 26.7 °C

Q: Which folding enthalpy [1] does the source give for GAGTGTGGAAACGTACTC ((((..(....)..)))) here?
A: -22.9 kcal/mol

Q: And the Tm [2]?
A: 35.5 °C

Q: For GATCGTCCTACGATC ((((((...)))))), which folding enthalpy [1] is on record?
A: -38.6 kcal/mol

Q: And the Tm [2]?
A: 56.5 °C

Q: Which folding enthalpy [1] does the source give for CGCCACGGAAACGTAGCG (((.(((....))).))) here?
A: -37.7 kcal/mol

Q: What about the Tm [2] of the same sequence?
A: 50.1 °C

Q: Which folding enthalpy [1] does the source give for GATCGAGGGTTCGATC ((((((....)))))) here?
A: -36.9 kcal/mol

Q: And the Tm [2]?
A: 50.9 °C

Q: Which folding enthalpy [1] does the source give for GATCAGCGTCCTGATC ((((((....)))))) here?
A: -32.4 kcal/mol

Q: And the Tm [2]?
A: 49 °C

Q: Which folding enthalpy [1] does the source give for GCGCGGCGAAAGCGGTGC ((.(.((....)).).)) here?
A: -31.2 kcal/mol

Q: What about the Tm [2] of the same sequence?
A: 65.2 °C

Q: Which folding enthalpy [1] does the source give for GATCCGGCTTCGGATC ((((((....)))))) here?
A: -39.8 kcal/mol

Q: What about the Tm [2] of the same sequence?
A: 59.5 °C

Q: What does the source list for GCGCAGGCGAAAGCCCGC (((..(((....))))))?
A: folding enthalpy [1]: -16.7 kcal/mol; Tm [2]: 60.1 °C

Q: Which folding enthalpy [1] does the source give for CGGAGCGGAAACGCGCCG (((.(((....))).))) here?
A: -27 kcal/mol

Q: What about the Tm [2] of the same sequence?
A: 68.6 °C

Q: For GATCCGTCGACGGATC ((((((....)))))), which folding enthalpy [1] is on record?
A: -48.8 kcal/mol

Q: What about the Tm [2] of the same sequence?
A: 61.9 °C

Q: Which folding enthalpy [1] does the source give for GGAGACGAAAGTCAATCC ((((((....)))..))) here?
A: -15.1 kcal/mol

Q: What about the Tm [2] of the same sequence?
A: 31 °C

Q: What does the source list for CGCGGACCTCTCCGCG ((((((....))))))?
A: folding enthalpy [1]: -31.9 kcal/mol; Tm [2]: 68.7 °C

Q: Which results are given for GATCGTCGGCACGATC ((((((....))))))?
A: folding enthalpy [1]: -21.4 kcal/mol; Tm [2]: 53 °C

Q: For GCCGAGGGAAACCCCGAC (.((.((....)).)).), which folding enthalpy [1] is on record?
A: -13.8 kcal/mol

Q: What about the Tm [2] of the same sequence?
A: 31 °C

Q: What does the source list for GTTCGCGAAAGCGAGAAC ((((((....)))..)))?
A: folding enthalpy [1]: -9.97 kcal/mol; Tm [2]: 42.3 °C

Q: What does the source list for GACTGTGAAAACAGTC ((((((....))))))?
A: folding enthalpy [1]: -34.1 kcal/mol; Tm [2]: 58.5 °C

Q: Which folding enthalpy [1] does the source give for GATCGCTGTTGCGATC ((((((....)))))) here?
A: -28.7 kcal/mol

Q: What about the Tm [2] of the same sequence?
A: 67.8 °C

Q: What does the source list for GATCTGTCAACAGATC ((((((....))))))?
A: folding enthalpy [1]: -39.1 kcal/mol; Tm [2]: 51.6 °C

Q: For GGATCTCCGAAAGGATCC (((..(((....)))))), which folding enthalpy [1] is on record?
A: -23.8 kcal/mol

Q: What about the Tm [2] of the same sequence?
A: 42.1 °C

Q: For GGATGTGGAAACACATTC (.(((((....))))).), which folding enthalpy [1] is on record?
A: -25.7 kcal/mol

Q: What about the Tm [2] of the same sequence?
A: 47.6 °C

Q: For GGAATCGAAAGATTGTCC ((((((....)))..))), which folding enthalpy [1] is on record?
A: -11.1 kcal/mol

Q: What about the Tm [2] of the same sequence?
A: 27.2 °C

Q: What does the source list for GCGTCCGTACGC ((((....))))?
A: folding enthalpy [1]: -26.8 kcal/mol; Tm [2]: 52.3 °C

Q: Which folding enthalpy [1] does the source give for GCTATGCGAAAGCGGAGC (((..((....))..))) here?
A: -26.3 kcal/mol

Q: And the Tm [2]?
A: 53.6 °C

Q: Which folding enthalpy [1] does the source give for GCAACGTCGAAAGACTGC (((..(((....)))))) here?
A: -20.1 kcal/mol

Q: What about the Tm [2] of the same sequence?
A: 39.1 °C

Q: For GTAAATGGAAACATTTAC (((((((....))))))), which folding enthalpy [1] is on record?
A: -31.5 kcal/mol

Q: What about the Tm [2] of the same sequence?
A: 51.3 °C

Q: With ACTACGAAAGTAGT (((((....))))) as the sequence, how does the folding enthalpy [1] read?
A: -18.7 kcal/mol

Q: What about the Tm [2] of the same sequence?
A: 50.9 °C

Q: Which folding enthalpy [1] does the source give for GCCATGCGAAAGCTGGGC (((..((....))..))) here?
A: -26.4 kcal/mol

Q: And the Tm [2]?
A: 62.6 °C
